From publication PMC4031611 (Nature chemistry, 2014)
Peptide text beside a SMILES is read from it. * marks the point of attachment. Cbz = O=C(OCc1ccccc1)*; CH2F = FC*

How the values were obtained:
HeLa tumor lysates = experiment: HPLC analysis of C-SNAF reaction in tumor lysates; assay type: in vivo, mouse; conditions: C-SNAF 5 μM, 24 h incubation with tumor lysate, 675 nm
[1] = tested on: STS-induced apoptotic HeLa cells; experiment: Flow cytometry of STS-induced apoptotic HeLa cells labelled with probe; assay type: cell-based, human
Outline: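 HeLa cells made apoptotic with staurosporine, or left viable, then incubated with probe (2 μM), with or without Z-VAD-fmk pretreatment (50 μM). Co-stained with a fluorescent caspase inhibitor (FLICA) as the apoptosis marker. Flow cytometry gated into four quadrants by FLICA and Cy5.5 positivity; Cy5.5 fluorescence compared between apoptotic and viable cells.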

[2] = tested on: subcutaneous HeLa tumors in female nude mice; experiment: In vivo fluorescence imaging of DOX-induced tumor apoptosis; parameters: species or system mouse
Outline: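 HeLa s.c. xenografts in female nu/nu mice given DOX 8 mg/kg or saline i.v. every 4 days, three times. Two days after the last dose, probe (5 nmol in saline) given i.v. and imaging started immediately: hyperspectral imager, 635±25 nm excitation, 675 nm long-pass emission, 670–900 nm collected. Cy5.5 unmixed from autofluorescence; tumor ROI intensity expressed as percent difference from saline group. Same animals also imaged after a single DOX dose.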

[3] = tested on: STS-induced apoptotic HeLa cells; experiment: Epifluorescence microscopy of STS-treated HeLa cells; assay type: cell-based, human; conditions: for cell labeling efficiency: then C-SNAF 2 µM 24 h, HeLa
[4] = Blood circulation and biodistribution in healthy nude mice; assay type: in vivo, mouse; conditions: 5 nmol i.v.
[5] = tested on: lysate of apoptotic HeLa cells; experiment: HPLC analysis of C-SNAF reaction in apoptotic cell lysate; assay type: cell-based, human; conditions: C-SNAF 5 μM, overnight, 37 °C
[6] = biological target: T1, recombinant human caspase-3 (Homo sapiens, UniProt P42574); experiment: Caspase-3-mediated macrocyclization in vitro, HPLC assay; assay type: biochemical; conditions: probe 25 μM, caspase-3 4.9 × 10^−3 U/ml, 37 °C
T1 sequence (P42574 29-175 limits assumed): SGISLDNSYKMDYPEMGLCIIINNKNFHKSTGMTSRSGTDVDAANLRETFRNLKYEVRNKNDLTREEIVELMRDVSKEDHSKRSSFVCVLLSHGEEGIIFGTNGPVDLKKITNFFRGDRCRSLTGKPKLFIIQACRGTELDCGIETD
T1 sequence (P42574 176-277 limits assumed): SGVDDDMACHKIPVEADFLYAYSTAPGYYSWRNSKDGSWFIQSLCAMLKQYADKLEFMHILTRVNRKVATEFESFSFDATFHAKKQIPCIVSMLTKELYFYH

[7] = Stability in mouse serum by HPLC; assay type: in vitro ADME
DOX-treated HeLa cells = experiment: Epifluorescence microscopy of DOX-treated HeLa cells; assay type: cell-based, human; conditions: for cell labeling efficiency: 24 h, HeLa
[8] = tested on: lysate of apoptotic MDA-MB-231 cells; experiment: HPLC analysis of C-SNAF reaction in apoptotic cell lysate; assay type: cell-based, human; conditions: C-SNAF 5 μM, overnight, 37 °C
HeLa tumor xenograft = experiment: Chemotherapy mouse model, tumor size; assay type: in vivo
Outline: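 Female nu/nu mice, 6 weeks old, given 2 million HeLa cells s.c. in the shoulders in 50% Matrigel/supplemented DMEM. Tumors grown to 0.7–0.9 cm on one aspect (about 10–15 days), then given DOX 8 mg/kg or saline i.v. every 4 days, three times. Body weight and caliper width/length recorded every other day; volume = (length × width²)/2.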

[9] = tested on: caspase-3/7 activity in HeLa tumor lysates; experiment: Caspase-Glo 3/7 assay in tumor lysates; assay type: in vivo, mouse; conditions: 3X DOX 8 mg/kg i.v., Caspase-Glo 3/7, n = 4

In the case of `CCSSC[C@@H](NC(=O)[C@H](CC(=O)O)NC(=O)[C@@H](NC(=O)[C@H](CCC(=O)O)NC(=O)[C@H](CC(=O)O)NC(C)=O)C(C)C)C(=O)N[C@@H](CCCCNC(=O)CCCCCN1C(=CC=CC=CC2=[N+](CC)c3ccc4c(S(=O)(=O)[O-])cc(S(=O)(=O)O)cc4c3C2(C)C)C(C)(C)c2c1ccc1c(S(=O)(=O)O)cc(S(=O)(=O)O)cc21)C(=O)Nc1ccc2nc(C3=N[C@@H](C(=O)NCCCOc4ccc5nc(C#N)ccc5c4)CS3)sc2c1` [C-SNAF], the “amount of C-SNAF-cycl in DOX-treated relative to saline-treated tumor lysates (HPLC)” value (HeLa tumor lysates) is reported as “significantly greater amount of C-SNAF-cycl”, the “uptake in untreated viable HeLa cells” value ([1]; probe 2 μM, 24 h, Cy5.5 fluorescence) is reported as “low uptake” and the “increase in Cy5.5 fluorescence of FLICA-positive apoptotic cells relative to viable cells” value ([1]; probe 2 μM, 24 h, STS 2 μM 4 h, HeLa) is reported as about 13 fold. For the same compound, the “increase in tumor fluorescence signal, DOX-treated compared to saline-treated mice” value ([2]; 5 nmol i.v., 3X DOX 8 mg/kg, by 4 h, n = 5) was 1.6 fold, the “time of maximum tumor fluorescence after administration” value ([2]; 5 nmol i.v., n = 5) was 1 h and the “tumor fluorescence relative to saline-treated mice” value ([2]; after single dose of DOX (1X DOX), 2 h after C-SNAF, n = 4) was “moderate increase in tumor fluorescence”. The “tumor fluorescence relative to saline and 1X DOX” value ([2]; after third round of DOX, same animals, n = 4) was “significant fluorescence enhancement”, the cell labeling efficiency ([3]; STS 0.5 μM 4 h) was 23% and the cell labeling efficiency ([3]; STS 2 μM 4 h) was 90%. The “enhancement in cell labeling efficiency” value ([3]; STS 0.5 to 2 μM) was “approximately 4 fold”, the “labeling of apoptotic cells (fluorescence microscopy, words)” value ([3]; probe 2 µM, 24 h, STS-treated HeLa cells) was “Efficient labeling” and the “time of nearly complete elimination from the body” value [4] was at most 12 h. For the same compound, the blood half-life ([4]; Cy5.5 fluorescence of blood, n = 5) was 1.0 ± 0.45 h, the “conversion of C-SNAF to C-SNAF-cycl” value [5] was “more than 90%” and the “conversion to C-SNAF-cycl after 6 h” value [6] was “nearly completely converted to C-SNAF-cycl”. For the same compound, the half-life [7] was over 6 h, the cell labeling efficiency (DOX-treated HeLa cells; DOX 1 μM co-incubated with C-SNAF 2 µM) was 9% and the cell labeling efficiency (DOX-treated HeLa cells; DOX 5 μM co-incubated with C-SNAF 2 µM) was 92%. The “enhancement in cell labeling efficiency” value (DOX-treated HeLa cells; DOX 1 to 5 μM) was “approximately 10 fold” and the “conversion of C-SNAF to C-SNAF-cycl” value [8] was “more than 90%”.

With `COc1cccc2c1C(=O)c1c(O)c3c(c(O)c1C2=O)C[C@@](O)(C(=O)CO)C[C@@H]3O[C@H]1C[C@H](N)[C@H](O)[C@H](C)O1` [DOX, doxorubicin] the “tumor size change” value (HeLa tumor xenograft; following 1X DOX 8 mg/kg i.v.) was “no significant size difference”, the “tumor size change” value (HeLa tumor xenograft; following the third round of DOX 8 mg/kg i.v.) was “significant size reduction” and the “increase in caspase-3/7 activity, DOX-treated relative to saline-treated tumors” value [9] was 1.9 fold.

With `COC(=O)C[C@H](NC(=O)[C@H](C)NC(=O)[C@@H](NC(=O)OCc1ccccc1)C(C)C)C(=O)CF` [Z-VAD-fmk, reference compound] (Cbz-Val-Ala-Asp(OMe)-CH2F) the “effect of caspase inhibitor on labeling by C-SNAF” value ([1]; Z-VAD-fmk 50 μM, 30 min before C-SNAF 2 μM, STS-treated HeLa) was “abrogated”.
